Measurements: ChEMBL document CHEMBL3872222, “Synthesis of novel curcuminoids accommodating a central β-enaminone motif and their impact on cell growth and oxidative stress” (Eur J Med Chem, 2016)
≈ marks a conversion by molar mass, not a printed value.

Key:
[1] = Solubility of the compound in serum-free DMEM assessed as compound concentration required for crystal formation measured after 1 day by microscopic analysis; format: physicochemical; details: 24 h
Method in brief: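 Compound at 0, 0.5, 1, 5, 10, 25 and 50 μM in serum-free DMEM incubated 1 day at 37 °C, 10% CO2, then examined for crystal formation.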

[2] = Antioxidant activity assessed as inhibition of DPPH radical activity at 1 uM measured after 30 mins under dark conditions by spectrophotometric analysis relative to control; format: functional
[3] = Growth inhibition of CHOK1 cells assessed as mitochondrial activity measured after 72 hrs by MTT assay; format: functional, cell-based; details: Cricetulus griseus, CHO-K1, 72 h
Method in brief: (§1)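 Seeded 20000 cells/well in DMEM+glutamax, NEAA, P/S, FBS; after 1 day treated 1, 5, 10, 25 μM in serum-free medium (DMSO under 0.1%) for 3 days. MTT (5 mg/ml in PBS) 2 h at 37 °C, 10% CO2 in dark; formazan dissolved in DMSO, absorbance 570 nm; triplicate; IC50 derived.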

[4] = Antioxidant activity assessed as trolox equivalent of ferric ion reducing activity using Fe3+-TPTZ by measuring Fe2+-TPTZ formation after 4 mins by UV-vis spectrophotometry based FRAP assay; format: functional
Method in brief: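 FRAP reagent: 300 mM acetate buffer, 10 mM TPTZ in ethanol and 20 mM FeCl3 (in dilute HCl) combined 10:1:1, TPTZ and iron freshly made. Sample mixed 1:9 with reagent; absorbance 593 nm after 4 min. Expressed as trolox equivalents per μM from slope of linear plot versus analog concentration.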

[5] = Growth inhibition of CHOK1 cells measured after 72 hrs by SRB assay; format: functional, cell-based; details: Cricetulus griseus, CHO-K1, 72 h
Method in brief: (§2)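 20000 cells/well treated after 1 day at 1, 5, 10, 25 μM, serum-free, for 3 days. Fixed with 50% TCA 1 h at 4 °C, stained 30 min with 0.4% sulforhodamine B in 1% acetic acid, rinsed with 1% acetic acid, dye dissolved in 10 mM Tris, absorbance 490 nm; triplicate; IC50 derived.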

[6] = Growth inhibition of human HT-29 cells measured after 72 hrs by SRB assay; format: functional, cell-based; details: HT-29, 72 h; method in brief: as §2
[7] = Growth inhibition of undifferentiated human Caco2 cells assessed as mitochondrial activity measured after 72 hrs by MTT assay; format: functional, cell-based; details: Caco-2, 72 h; method in brief: as §1
[8] = Growth inhibition of undifferentiated human Caco2 cells measured after 72 hrs by SRB assay; format: functional, cell-based; details: Caco-2, 72 h; method in brief: as §2
[9] = Growth inhibition of differentiated human Caco2 cells assessed as mitochondrial activity measured after 72 hrs by MTT assay; format: cell-based; details: Caco-2, 72 h; method in brief: as §1
[10] = Growth inhibition of differentiated human Caco2 cells measured after 72 hrs by SRB assay; format: cell-based; details: Caco-2, 72 h; method in brief: as §2
[11] = Growth inhibition of human HT-29 cells assessed as mitochondrial activity measured after 72 hrs by MTT assay; format: functional, cell-based; details: HT-29, 72 h; method in brief: as §1
[12] = Growth inhibition of human EAhy926 cells assessed as mitochondrial activity measured after 72 hrs by MTT assay; format: cell-based; details: EA.hy 926, 72 h; method in brief: as §1
[13] = Growth inhibition of human EAhy926 cells measured after 72 hrs by SRB assay; format: cell-based; details: EA.hy 926, 72 h; method in brief: as §2
EA.hy 926 [14] = test: Effect on oxidative stress in human EAhy926 cells assessed as intracellular ROS level at 1 uM after overnight incubation by DCFH-DA staining based fluorescence assay relative to control; format: functional
Method in brief: (§3)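 Cells grown in DMEM+glutamax, 1% NEAA, 1% P/S, 10% FBS; seeded 20000/well, treated at confluency overnight in serum-free medium, DMSO under 0.1% final. Loaded with 20 μM DCFH-DA 30 min at 37 °C, 10% CO2; washed, phenol red-free medium 1 h, then serum-free medium; fluorescence ex 485/em 535 nm. Percent of untreated; two-tailed unequal-variance t-test, n≥6.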

CHO [15] = test: Effect on oxidative stress in CHO cells assessed as intracellular ROS level at 1 uM after overnight incubation by DCFH-DA staining based fluorescence assay relative to control; format: functional, Cricetulus griseus; method in brief: as §3
CHO [16] = test: Effect on oxidative stress in CHO cells assessed as intracellular ROS level at 10 uM after overnight incubation by DCFH-DA staining based fluorescence assay relative to control; format: functional, Cricetulus griseus; method in brief: as §3
Caco-2 [17] = test: Effect on oxidative stress in undifferentiated human Caco2 cells assessed as intracellular ROS level at 1 uM after overnight incubation by DCFH-DA staining based fluorescence assay relative to control; format: functional; method in brief: as §3
Caco-2 [18] = test: Effect on oxidative stress in undifferentiated human Caco2 cells assessed as intracellular ROS level at 10 uM after overnight incubation by DCFH-DA staining based fluorescence assay relative to control; format: functional; method in brief: as §3
HT-29 [19] = test: Effect on oxidative stress in human HT-29 cells assessed as intracellular ROS level at 1 uM after overnight incubation by DCFH-DA staining based fluorescence assay relative to control; format: functional; method in brief: as §3
HT-29 [20] = test: Effect on oxidative stress in human HT-29 cells assessed as intracellular ROS level at 10 uM after overnight incubation by DCFH-DA staining based fluorescence assay relative to control; format: functional; method in brief: as §3
EA.hy 926 [21] = test: Effect on oxidative stress in human EAhy926 cells assessed as intracellular ROS level at 10 uM after overnight incubation by DCFH-DA staining based fluorescence assay relative to control; format: functional; method in brief: as §3
HT-29 [22] = test: Antioxidant activity in human HT-29 cells assessed as decrease in intracellular ROS level after overnight incubation by DCFH-DA staining based fluorescence assay; format: functional, cell-based; method in brief: as §3
HT-29 [23] = test: Antioxidant activity in human HT-29 cells assessed as decrease in intracellular ROS level after overnight incubation by DCFH-DA staining based fluorescence assay

SMILES	solubility [1] [µM]	inhibition [2] [%]	IC50 [3] [µM]	Activity [4] [µMequiv/µM]	IC50 [5] [µM]	IC50 [6] [µM]	IC50 [7] [µM]	IC50 [8] [µM]	IC50 [9] [µM]	IC50 [10] [µM]	IC50 [11] [µM]	IC50 [12] [µM]	IC50 [13] [µM]	Activity (EA.hy 926 [14]) [%]	Activity (CHO [15]) [%]	Activity (CHO [16]) [%]	Activity (Caco-2 [17]) [%]	Activity (Caco-2 [18]) [%]	Activity (HT-29 [19]) [%]	Activity (HT-29 [20]) [%]	other results
COc1cc(/C=C/C(=O)CC(=O)/C=C/c2ccc(O)c(OC)c2)ccc1O [CURCUMIN]	0.5 (≈ 0.184 µg/mL)	0.15	7.5	1	> 25	> 25	> 25	> 25	> 25	> 25	> 25	> 25	> 25	91	112	97	84	77	67	65	Activity (EA.hy 926 [21]): 88%; Activity (HT-29 [22]): Dose-dependent effect; Activity (HT-29 [23]): Dose-dependent effect
COc1cc(/C=C/C(=O)/C=C(/C=C/c2ccc(O)c(OC)c2)NC2CCCCC2)ccc1O	25 (≈ 11.2 µg/mL)	0.13	24.7	0.83	> 25	> 25	> 25	5.1	> 25	> 25	> 25	> 25	> 25	91	137	122	88	63	80	74	Activity (EA.hy 926 [21]): 191%
CCC(C)NC(=C\C(=O)/C=C/c1ccc(O)c(OC)c1)/C=C/c1ccc(O)c(OC)c1 (configuration not stated)	50 (≈ 21.2 µg/mL)	0.13	> 25	1.08	> 25	22.3	> 25	> 25	> 25	> 25	> 25	> 25	> 25	85	107	112	91	66	99	90	Activity (EA.hy 926 [21]): 184%

Continued, in another order:

solubility [1] [µM]	SMILES	inhibition [2] [%]	IC50 [3] [µM]	Activity [4] [µMequiv/µM]	IC50 [5] [µM]	IC50 [6] [µM]	IC50 [7] [µM]	IC50 [8] [µM]	IC50 [9] [µM]	IC50 [10] [µM]	IC50 [11] [µM]	IC50 [12] [µM]	IC50 [13] [µM]	Activity (EA.hy 926 [14]) [%]	Activity (CHO [15]) [%]	Activity (CHO [16]) [%]	Activity (Caco-2 [17]) [%]	Activity (Caco-2 [18]) [%]	Activity (HT-29 [19]) [%]	Activity (HT-29 [20]) [%]	other results
25 (≈ 9.09 µg/mL)	CC(C)CNC(=C\C(=O)/C=C/c1ccc(O)cc1)/C=C/c1ccc(O)cc1	0.02	17.9	0.19	23.7	22.5	23	18.5	> 25	> 25	20.1	> 25	> 25	100	109	97	100	82	77	75	Activity (EA.hy 926 [21]): 119%
25 (≈ 9.09 µg/mL)	CCC(C)NC(=C\C(=O)/C=C/c1ccc(O)cc1)/C=C/c1ccc(O)cc1 (configuration not stated)	0.03	13.1	0.18	15.1	15.6	9.4	5.8	> 25	> 25	13	22	> 25	99	104	111	102	102	76	76	Activity (EA.hy 926 [21]): 414%
